In PMC7488488 (Acta Pharmaceutica Sinica. B, 2019):
Read-outs that look alike come from different tables or passages of the source.

How the values were obtained:
MDM2 = MDM2 (Homo sapiens, UniProt Q00987); assay: TR-FRET; assay type: binding; settings: read-out: Inhibition rate at 1.0 μmol/L, MDM2
U87MG cells = assay: MTT cell proliferation assay; assay type: cell-based; settings: read-out: Anti-proliferative activity IC50, U87MG
U251 cells = assay: MTT cell proliferation assay; assay type: cell-based; settings: read-out: Anti-proliferative activity IC50, U251
T98G cells = assay: MTT cell proliferation assay; assay type: cell-based; settings: read-out: Anti-proliferative activity IC50, T98G
MDM2 and CDK4 = assay: TR-FRET inhibition at concentrations below 1.0 μmol/L; assay type: biochemical; settings: target per compound not stated
U251 xenografts = assay: U251 xenograft antitumor activity; assay type: in vivo; settings: mice; oral; 30 mg/kg; 21 days
Outline: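 SPF nude mice, 6–8 weeks old, with subcutaneous U251 xenografts; test compound or reference inhibitors given orally at 30 mg/kg, normal saline as vehicle control, analysed at 21 days. Tumor volume, tumor weight and body weight tracked; tumors immunostained for MDM2, P53, P21, pCDK4, pRB and Ki-67, plus TUNEL immunofluorescence, scored as percent positive cells; mean ± SD.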

[1] = 24-h incubation, MTT, mutated P53

Chain of MDM2 (Q00987 whole entry): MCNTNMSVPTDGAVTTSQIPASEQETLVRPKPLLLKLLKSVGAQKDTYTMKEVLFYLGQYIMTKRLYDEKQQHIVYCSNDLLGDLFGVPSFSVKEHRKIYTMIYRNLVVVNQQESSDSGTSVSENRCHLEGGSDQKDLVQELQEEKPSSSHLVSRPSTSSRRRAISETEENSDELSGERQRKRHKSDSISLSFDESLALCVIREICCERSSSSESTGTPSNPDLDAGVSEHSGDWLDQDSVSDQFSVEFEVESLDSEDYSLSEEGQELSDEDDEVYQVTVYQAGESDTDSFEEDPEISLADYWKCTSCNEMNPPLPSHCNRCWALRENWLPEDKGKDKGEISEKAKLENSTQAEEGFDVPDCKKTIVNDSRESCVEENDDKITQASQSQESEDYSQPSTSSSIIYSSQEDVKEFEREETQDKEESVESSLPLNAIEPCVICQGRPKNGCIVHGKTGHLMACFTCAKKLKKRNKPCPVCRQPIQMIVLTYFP

Row | inhibition at 1 µM (MDM2) [%] | IC50 (U87MG cells; Homo sapiens, U-87 MG, 24 h) [µM] | IC50 (U251 cells; Homo sapiens, U-251, 24 h) [µM] | IC50 (U87MG cells; 24-h incubation, MTT, wild-type P53) [µM] | IC50 (U251 cells; [1]) [µM] | SMILES | IC50 (T98G cells; Homo sapiens, T98G, 24 h) [µM] | IC50 (T98G cells; [1]) [µM] | inhibition at concentrations below 1.0 μmol/L (MDM2 and CDK4) | tumor growth (U251 xenografts)
1 | 36.2 | > 50 | > 50 | – | – | O=C(c1ccc(F)cc1)[C@H]1Cc2c(cc([N+](=O)[O-])cc2[N+](=O)[O-])[C@H](O)[C@]12C(=O)Nc1ccccc12 [4m′, (1′S,3S,3′S)-3′-(4-Fluorobenzoyl)-1′-hydroxy-5′,7′-dinitro-3′,4′-dihydro-1′H-spiro[indoline-3,2′-naphthalen]-2-one] | > 50 | – | – | –
2 | 38.4 ± 2.7 | 34.9 ± 2.62 | 25.9 ± 3.5 | – | – | O=C(c1ccc(Cl)c(Cl)c1)[C@H]1Cc2c(cc([N+](=O)[O-])cc2[N+](=O)[O-])[C@@H](O)[C@@]12C(=O)Nc1ccccc12 [4n, (1′R,3R,3′S)-3′-(3,4-Dichlorobenzoyl)-1′-hydroxy-5′,7′-dinitro-3′,4′-dihydro-1′H-spiro[indoline-3,2′-naphthalen]-2-one] | 32.5 ± 2.9 | – | – | –
3 | 36.3 | > 50 | > 50 | – | – | O=C(c1ccc(Cl)c(Cl)c1)[C@H]1Cc2c(cc([N+](=O)[O-])cc2[N+](=O)[O-])[C@H](O)[C@]12C(=O)Nc1ccccc12 [4n′, (1′S,3S,3′S)-3′-(3,4-Dichlorobenzoyl)-1′-hydroxy-5′,7′-dinitro-3′,4′-dihydro-1′H-spiro[indoline-3,2′-naphthalen]-2-one] | > 50 | – | – | –
4 | 47.1 ± 5.8 | 41.6 ± 4.3 | 44.2 ± 4.6 | – | – | O=C(c1ccc(Br)cc1)[C@H]1Cc2c(cc([N+](=O)[O-])cc2[N+](=O)[O-])[C@@H](O)[C@@]12C(=O)Nc1ccccc12 [4o, (1′R,3R,3′S)-3′-(4-Bromobenzoyl)-1′-hydroxy-5′,7′-dinitro-3′,4′-dihydro-1′H-spiro[indoline-3,2′-naphthalen]-2-one] | 45.7 ± 6.7 | – | – | –
5 | 29 | > 50 | > 50 | – | – | O=C(c1ccc(Br)cc1)[C@H]1Cc2c(cc([N+](=O)[O-])cc2[N+](=O)[O-])[C@H](O)[C@]12C(=O)Nc1ccccc12 [4o′, (1′S,3S,3′S)-3′-(4-Bromobenzoyl)-1′-hydroxy-5′,7′-dinitro-3′,4′-dihydro-1′H-spiro[indoline-3,2′-naphthalen]-2-one] | > 50 | – | – | –
6 | 35.7 ± 4.9 | 39.9 ± 4.2 | 43.2 ± 5.9 | – | – | COc1ccc(C(=O)[C@H]2Cc3c(cc([N+](=O)[O-])cc3[N+](=O)[O-])[C@@H](O)[C@@]23C(=O)Nc2ccccc23)cc1 [4p, (1′R,3R,3′S)-1′-Hydroxy-3′-(4-methoxybenzoyl)-5′,7′-dinitro-3′,4′-dihydro-1′H-spiro[indoline-3,2′-naphthalen]-2-one] | 45.9 ± 8.1 | – | – | –
7 | 26.9 | > 50 | > 50 | – | – | COc1ccc(C(=O)[C@H]2Cc3c(cc([N+](=O)[O-])cc3[N+](=O)[O-])[C@H](O)[C@]23C(=O)Nc2ccccc23)cc1 [4p′, (1′S,3S,3′S)-1′-Hydroxy-3′-(4-methoxybenzoyl)-5′,7′-dinitro-3′,4′-dihydro-1′H-spiro[indoline-3,2′-naphthalen]-2-one] | > 50 | – | – | –
8 | – | – | – | 25.3 ± 2.5 | > 50 | COc1ccc(C2=N[C@@H](c3ccc(Cl)cc3)[C@@H](c3ccc(Cl)cc3)N2C(=O)N2CCNC(=O)C2)c(OC(C)C)c1 [Nutlin-3a, nutlin-3a, reference compound] | – | > 50 | 40% to 20% | potently inhibited tumor growth
9 | – | 26.4 ± 3.8 | 18.9 ± 2.4 | – | – | CC(=O)c1c(C)c2cnc(Nc3ccc(N4CCNCC4)cn3)nc2n(C2CCCC2)c1=O [Palbociclib, palbociclib, reference compound] | 29.5 ± 4.5 | – | – | potently inhibited tumor growth
